Bioassay records: PubChem BioAssay, several laboratories
In the library only some 8.7% were active in any assay of this set; here they are far more common.
PostGolgi yeast – growth inhibition of a yeast mutant, post-Golgi transport screen | post-Golgi transport phenotypic cell assay | inhibition, % at 10 µM | hit rate 0.9% among 98,000 | AID 739;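 note: yeast cells grown in 1536-well plates; yeast grown about 18 h at 30C before absorbance read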
tolC growth inh – growth inhibitors of E. coli BW25113 tolC mutant | hit rate 2.2% among 65,000 | OD615 | growth inhibition, % at 10 µM (by protocol);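 active = growth inhibition at or above a cutoff equal to the mean over every tested compound plus 3 SD, cut at about 60% in these data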;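 note: growth measured after 20 h incubation at 37 °C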
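Test system: E. coli BW25113 ΔtolC::kan bacteria | Medium: Kanamycin-containing LB broth (50 µg/mL) | Dosing: One dose of 10 µM final | Times: 20 h incubation with compound, 37 °C | Detection: Optical density read at 615 nm | Read-out basis: Percent growth inhibition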
Pyk2 oligo antag – Pyk2 (human) oligomerization antagonism. Q14289. AID 1347419. Q293 cells, Pyk2 FERM NanoBiT luminescence; stronger effect = lower value. z-score (the deposit names both 25 µM and 10 µM). hit rate 0.83% among 99,000;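 active = Z-score of -3 or lower, scaled per plate to the spread of control and sample wells; inactive = z-score above -3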;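 note: negative z-score means lost luminescence so less FERM oligomerization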
E coli WT exp – E. coli BW25113 growth inhibition, expanded screen; OD600 absorbance; hit rate 0.15% among 98,000; growth inhibition, % at 100 µM; AID 710;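 active = growth inhibition above about 50% at one test dose, limit read from the data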;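 note: growth measured after 20 h incubation at 37 °C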
PostGolgi ctrl – inhibits growth of the yeast control strain. hit rate 5% among 98,000. inhibition, % at 10 µM. AID 738. efflux-deficient yeast background strain, growth absorbance A615, 16 h
Cav32 inh – human Cav3.2 channel inhibition, primary screen. B-score at 10 µM. O95180. AID 449739. Cav3.2-expressing cells, Fluo-4 calcium fluorescence FDSS; stronger effect = lower value. hit rate 4% among 100,000;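 active = single-dose well whose peak fluorescence ratio is a statistical outlier from its plate by either plate-standardised score or position-corrected B-score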
Target sequence (O95180 whole entry, looked up): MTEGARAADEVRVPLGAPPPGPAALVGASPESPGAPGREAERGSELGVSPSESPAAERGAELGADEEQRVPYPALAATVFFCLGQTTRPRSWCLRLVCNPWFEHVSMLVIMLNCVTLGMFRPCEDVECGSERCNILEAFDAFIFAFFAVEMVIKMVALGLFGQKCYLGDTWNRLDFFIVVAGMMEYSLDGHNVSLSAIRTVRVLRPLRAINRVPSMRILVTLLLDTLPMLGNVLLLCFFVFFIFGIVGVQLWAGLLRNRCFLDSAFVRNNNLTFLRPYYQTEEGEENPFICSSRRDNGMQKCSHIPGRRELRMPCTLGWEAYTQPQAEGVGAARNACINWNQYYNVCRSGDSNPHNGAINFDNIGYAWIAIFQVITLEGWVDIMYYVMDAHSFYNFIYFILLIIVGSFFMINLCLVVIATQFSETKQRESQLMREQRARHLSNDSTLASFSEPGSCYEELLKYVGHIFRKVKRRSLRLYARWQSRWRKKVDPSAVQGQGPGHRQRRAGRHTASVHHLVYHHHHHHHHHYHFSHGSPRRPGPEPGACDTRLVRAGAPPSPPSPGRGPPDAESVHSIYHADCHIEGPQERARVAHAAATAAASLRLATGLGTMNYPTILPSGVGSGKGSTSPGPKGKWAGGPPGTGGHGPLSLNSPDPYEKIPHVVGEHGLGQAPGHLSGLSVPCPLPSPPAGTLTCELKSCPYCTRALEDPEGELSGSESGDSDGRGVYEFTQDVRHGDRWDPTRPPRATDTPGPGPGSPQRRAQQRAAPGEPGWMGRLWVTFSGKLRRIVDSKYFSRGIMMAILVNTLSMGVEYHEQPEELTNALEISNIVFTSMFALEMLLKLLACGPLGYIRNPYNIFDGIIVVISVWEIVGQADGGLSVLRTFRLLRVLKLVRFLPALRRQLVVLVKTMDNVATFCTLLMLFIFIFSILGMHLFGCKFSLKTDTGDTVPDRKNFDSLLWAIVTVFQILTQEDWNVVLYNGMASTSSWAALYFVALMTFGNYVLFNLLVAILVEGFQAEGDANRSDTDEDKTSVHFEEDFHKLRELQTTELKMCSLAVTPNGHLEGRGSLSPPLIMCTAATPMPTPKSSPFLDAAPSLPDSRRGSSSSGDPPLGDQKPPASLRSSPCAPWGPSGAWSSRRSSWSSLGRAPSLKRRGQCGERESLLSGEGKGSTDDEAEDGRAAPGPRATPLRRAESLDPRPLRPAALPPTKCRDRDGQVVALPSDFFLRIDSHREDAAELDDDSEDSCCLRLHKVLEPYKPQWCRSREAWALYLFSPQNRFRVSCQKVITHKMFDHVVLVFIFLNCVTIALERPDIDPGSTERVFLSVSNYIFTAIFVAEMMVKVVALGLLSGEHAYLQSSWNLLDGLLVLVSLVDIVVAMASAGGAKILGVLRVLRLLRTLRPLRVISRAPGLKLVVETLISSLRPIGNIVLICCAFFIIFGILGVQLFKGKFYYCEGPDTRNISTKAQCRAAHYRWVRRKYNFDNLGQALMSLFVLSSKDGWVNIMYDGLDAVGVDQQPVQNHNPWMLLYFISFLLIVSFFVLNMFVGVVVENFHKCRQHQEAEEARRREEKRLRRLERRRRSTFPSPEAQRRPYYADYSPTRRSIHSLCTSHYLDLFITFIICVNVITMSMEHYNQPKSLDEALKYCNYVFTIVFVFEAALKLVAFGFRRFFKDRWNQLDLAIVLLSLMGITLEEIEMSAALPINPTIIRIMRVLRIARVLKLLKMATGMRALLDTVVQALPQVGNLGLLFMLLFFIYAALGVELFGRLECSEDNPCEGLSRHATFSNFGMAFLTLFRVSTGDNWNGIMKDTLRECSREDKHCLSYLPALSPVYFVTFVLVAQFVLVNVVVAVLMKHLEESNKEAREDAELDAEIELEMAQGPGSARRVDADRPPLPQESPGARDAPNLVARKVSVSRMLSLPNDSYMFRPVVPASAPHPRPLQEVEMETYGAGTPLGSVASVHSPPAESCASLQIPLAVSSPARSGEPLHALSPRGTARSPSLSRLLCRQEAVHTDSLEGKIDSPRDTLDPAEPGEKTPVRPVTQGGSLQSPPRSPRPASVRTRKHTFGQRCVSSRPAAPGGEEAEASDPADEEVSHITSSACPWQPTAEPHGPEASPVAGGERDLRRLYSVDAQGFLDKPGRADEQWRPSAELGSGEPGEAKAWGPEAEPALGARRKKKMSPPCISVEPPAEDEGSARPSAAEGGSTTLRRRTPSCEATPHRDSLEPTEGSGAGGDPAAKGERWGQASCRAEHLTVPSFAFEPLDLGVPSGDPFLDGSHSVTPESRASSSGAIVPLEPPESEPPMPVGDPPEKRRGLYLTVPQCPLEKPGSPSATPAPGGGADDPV
Numbers stand for hits; ! = not confirmed by another sample. Cut-off read from the data, not from the text of the source, unless noted: active = inhibition above about 30%; inactive = the rest.

For CCOc1ccc(NC(=O)C/C(N)=N/O)cc1 the results were PostGolgi yeast 35.2, tolC growth inh inactive, Pyk2 oligo antag inactive, E coli WT exp inactive, PostGolgi ctrl inactive and Cav32 inh inactive.
For Cc1cc(NC(=O)CCC(=O)N(Cc2ccco2)C(C(=O)NC2CCCCC2)c2ccccc2)no1 (configuration not stated) the results were Pyk2 oligo antag inactive and Cav32 inh -4.4.
Screening Cc1ccc(SCCC(=O)NCCSCc2ccccc2C)cc1 returned PostGolgi yeast inactive, Pyk2 oligo antag inactive, E coli WT exp inactive, PostGolgi ctrl 54 and Cav32 inh -7.6.
For Cc1ccccc1OCCCCc1c(C)n[nH]c1C the results were PostGolgi yeast inactive, tolC growth inh 100, Pyk2 oligo antag inactive, E coli WT exp inactive, PostGolgi ctrl 46 and Cav32 inh inactive.
For O=C(Nc1ccccc1F)c1ccc2nc(N3C(=O)CCC3=O)sc2c1 the results were PostGolgi yeast inactive, Pyk2 oligo antag inactive, E coli WT exp inactive and PostGolgi ctrl 44.
Screening COc1cc2cc(C(=O)O)[nH]c2c(OC)c1OC returned PostGolgi yeast inactive, Pyk2 oligo antag inactive, E coli WT exp inactive and PostGolgi ctrl inactive.
Screening COc1ccc(S(=O)(=O)N2CCCC(C(=O)N3CCCCCC3)C2)cc1 (configuration not stated) returned PostGolgi yeast inactive, tolC growth inh inactive, Pyk2 oligo antag inactive, E coli WT exp inactive, PostGolgi ctrl 66 and Cav32 inh inactive.
For Cc1cc2cc(CNC(=O)c3ccc(Br)o3)ccc2[nH]1 the results were tolC growth inh inactive and Cav32 inh -6.
Screening C/C(=N\NC(=O)c1cccc(Cl)c1)c1cccc(NC(=O)C(C)C)c1 returned PostGolgi yeast inactive, Pyk2 oligo antag inactive, E coli WT exp inactive, PostGolgi ctrl inactive and Cav32 inh inactive.
Screening COc1cc(C(c2nnnn2C(C)(C)C)N2CCN(c3nc4ccccc4s3)CC2)ccc1O (configuration not stated) returned PostGolgi yeast inactive, tolC growth inh inactive, Pyk2 oligo antag inactive, E coli WT exp inactive, PostGolgi ctrl inactive and Cav32 inh inactive.
`Cc1nnc(SCC(=O)N2CCC(c3noc4ccc(F)cc34)CC2)s1` gave PostGolgi yeast inactive, tolC growth inh inactive, Pyk2 oligo antag inactive, E coli WT exp inactive, PostGolgi ctrl inactive and Cav32 inh inactive.
`Cc1cccnc1NC(=O)c1c(O)c2cccc3c2n(c1=O)CCC3` gave PostGolgi yeast inactive, tolC growth inh 69.8, Pyk2 oligo antag inactive, E coli WT exp inactive, PostGolgi ctrl inactive and Cav32 inh inactive.
Screening c1ccc(-c2nc3ccccc3s2)nc1 returned PostGolgi yeast inactive, tolC growth inh inactive, Pyk2 oligo antag inactive, E coli WT exp inactive, PostGolgi ctrl inactive and Cav32 inh inactive.
COc1ccc(NC(=O)Cn2cc(C(=O)c3ccco3)c3ccccc32)cc1 was read as PostGolgi yeast inactive, Pyk2 oligo antag -3.01, E coli WT exp inactive, PostGolgi ctrl inactive and Cav32 inh inactive.
`Cc1cc(NS(=O)(=O)c2ccc(NC(=O)COc3ccc(Cl)cc3)cc2)no1` gave PostGolgi yeast inactive, tolC growth inh inactive, Pyk2 oligo antag inactive, E coli WT exp inactive and PostGolgi ctrl inactive.
For OCCN1CCN(CCCN2c3ccccc3Sc3ccc(C(F)(F)F)cc32)CC1 the results were tolC growth inh inactive and Cav32 inh inactive.
O=C(COC(=O)CCCSc1nc2ccccc2[nH]1)NC(=O)NC1CCCC1 was read as PostGolgi yeast inactive, Pyk2 oligo antag inactive, E coli WT exp inactive, PostGolgi ctrl inactive and Cav32 inh inactive.
For Cc1ccc(N(CCCCN2C(=O)c3ccccc3C2=O)C(=O)c2cccs2)cc1 the results were PostGolgi yeast inactive, Pyk2 oligo antag inactive, E coli WT exp inactive, PostGolgi ctrl inactive and Cav32 inh -5.8.
Screening Cc1onc(-c2c(Cl)cccc2Cl)c1C(=O)N/N=C(\N)COc1ccc(Cl)cc1 returned PostGolgi yeast inactive, Pyk2 oligo antag inactive, E coli WT exp inactive, PostGolgi ctrl 32 and Cav32 inh -5.
`Cc1cc(C(=O)OCc2nc3ccccc3s2)c(C)o1` gave PostGolgi yeast inactive, tolC growth inh 100, Pyk2 oligo antag inactive, E coli WT exp inactive and PostGolgi ctrl inactive.
Screening O=C(O)/C=C/C(=O)Nc1ccccc1C(=O)Nc1ccccc1 returned PostGolgi yeast inactive, Pyk2 oligo antag inactive, E coli WT exp inactive, PostGolgi ctrl inactive and Cav32 inh inactive.
Screening COc1ccccc1-c1cc(C(=O)N/N=C/c2ccc(C)s2)c2ccccc2n1 returned PostGolgi yeast inactive, Pyk2 oligo antag inactive, E coli WT exp inactive and PostGolgi ctrl 92.
Cc1cccc(NC(=O)Cn2cnc3ccccc3c2=O)c1C was read as PostGolgi yeast inactive, Pyk2 oligo antag inactive, E coli WT exp inactive, PostGolgi ctrl inactive and Cav32 inh inactive.
For Cc1cc(C)c(S(=O)(=O)c2ccccc2)c(OC(=O)c2c(Cl)cc(Cl)cc2Cl)n1 the results were PostGolgi yeast inactive, Pyk2 oligo antag inactive, E coli WT exp inactive, PostGolgi ctrl inactive and Cav32 inh -6.5.
CC1CC(C)CN(C(=O)c2ccc3c(c2NCCO)C(=O)c2ccccc2C3=O)C1 (configuration not stated) was read as PostGolgi yeast inactive, Pyk2 oligo antag inactive, E coli WT exp inactive, PostGolgi ctrl inactive and Cav32 inh inactive.
O=C(CSc1ncn(-c2ccccc2)n1)Nc1nc2ccccc2s1 was read as PostGolgi yeast inactive, tolC growth inh inactive, Pyk2 oligo antag inactive, E coli WT exp inactive, PostGolgi ctrl inactive and Cav32 inh inactive.
`COc1ccc(CCN2C(=O)C(O)=C(C(=O)c3ccco3)C2c2cccs2)cc1OC` (configuration not stated) gave PostGolgi yeast inactive, tolC growth inh inactive, Pyk2 oligo antag inactive, E coli WT exp inactive, PostGolgi ctrl inactive and Cav32 inh inactive.
For Cn1c(Br)nc2c1c(=O)n(CC(O)COc1ccccc1)c(=O)n2C (configuration not stated) the results were PostGolgi yeast inactive, tolC growth inh inactive, Pyk2 oligo antag inactive, E coli WT exp inactive, PostGolgi ctrl inactive and Cav32 inh inactive.
Screening N#CCSc1nnc(Cc2ccc3c(c2)OCO3)o1 returned PostGolgi yeast inactive, tolC growth inh inactive, Pyk2 oligo antag inactive, E coli WT exp inactive, PostGolgi ctrl inactive and Cav32 inh inactive.
For CCNc1nc(Cl)nc(NCCOc2ccc(C)cc2)n1 the results were Pyk2 oligo antag inactive.
Screening Cc1cccc2nc(CSc3nnnn3-c3ccccc3)cn12 returned PostGolgi yeast inactive, tolC growth inh inactive, Pyk2 oligo antag inactive, E coli WT exp inactive, PostGolgi ctrl inactive and Cav32 inh inactive.
